High-throughput results (PubChem BioAssay)
PAFAH1B3 FP inh – PAFAH1B3 enzyme inhibitors, primary screen, biochemical, fluorescence polarization, human. Platelet-activating factor acetylhydrolase IB subunit alpha1 (Homo sapiens), Q15102. recombinant PAFAH1B3, FP-rhodamine probe. inhibition, % at 3.39 µM. 340,000 compounds, 0.28% hits;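 active = inhibition above the screen-wide average of all tested compounds plus 3 SD, cut at about 25% in these data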;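 also: 0% = enzyme with DMSO only and 100% = wells lacking PAFAH1B3 protein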
Target sequence (Q15102 whole entry, looked up): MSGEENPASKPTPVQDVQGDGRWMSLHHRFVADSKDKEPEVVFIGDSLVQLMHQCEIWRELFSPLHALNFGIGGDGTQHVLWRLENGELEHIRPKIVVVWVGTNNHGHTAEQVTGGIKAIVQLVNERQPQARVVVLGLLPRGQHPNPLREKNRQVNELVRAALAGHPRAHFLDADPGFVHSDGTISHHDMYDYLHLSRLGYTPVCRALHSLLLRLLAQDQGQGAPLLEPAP
PAFAH1B2 FP inh – PAFAH1B2 enzyme inhibitors, primary screen, biochemical, fluorescence polarization, human; recombinant PAFAH1B2, FP-rhodamine activity probe; inhibition, % at 3.39 µM; 340,000 compounds, 1.2% hits;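 active = inhibition above the mean of all tested compounds plus 3 SD, cut at about 24% in these data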;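 also: 0% = enzyme with DMSO and 100% = wells lacking PAFAH1B2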
Target sequence (P68402 whole entry, looked up): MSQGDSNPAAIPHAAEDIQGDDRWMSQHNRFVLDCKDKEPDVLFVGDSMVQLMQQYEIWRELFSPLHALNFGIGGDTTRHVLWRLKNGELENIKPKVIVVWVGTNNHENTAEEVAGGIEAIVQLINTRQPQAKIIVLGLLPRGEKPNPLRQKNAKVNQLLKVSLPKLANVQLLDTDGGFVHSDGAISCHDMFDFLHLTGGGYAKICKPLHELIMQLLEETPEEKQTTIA
Apaf-1 inh – inhibitors of human Apaf-1 apoptosome, primary screen, biochemical, DEVD-Rh110 fluorescence, uHTS | reconstituted apoptosome caspase-3 activity | 330,000 compounds, 0.71% hits | Apoptotic protease-activating factor 1 (Homo sapiens), O14727 | inhibition, % at 20 µM; active = inhibition of at least 40% at 20 µM;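 also: plate controls were DMSO wells for no effect and DEVD-CHO caspase inhibitor wells for full effect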
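Material: reconstituted apoptosome with Apaf-1, cytochrome c, caspase-9, procaspase-3, dATP. Technique: Rh110 fluorescence intensity. Buffer or medium: pH 7.5 Hepes buffer with CHAPS, BSA, DTT. Times: 30 min plus 50 min, RT.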
TDP2 inh – human TDP2 enzyme inhibitors, primary screen, biochemical, epi absorbance, recombinant enzyme; T5PNP hydrolysis, p-nitrophenol absorbance 415 nm; 370,000 compounds, 0.34% hits; AID 720702, 2013; inhibition, % at 12.8 µM; Tyrosyl-DNA phosphodiesterase 2 (Homo sapiens), O95551;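 active = inhibition above the mean of all tested compounds plus 3 SD, set per campaign, cut at about 25% in these data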;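 also: 0% = DMSO with enzyme and 100% = buffer with substrate but no TDP2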
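Assay system: recombinant human TDP2 / Reagent: T5PNP substrate at 5 mM, a TopII-DNA adduct mimic / Measured by: epi absorbance from released p-nitrophenol / Evaluation: % inhibition relative to enzyme-containing and enzyme-free wells / Control set: enzyme-free and DMSO wells / Replicates: each compound tested once, singlicate / Schedule: enzyme reaction with compound for 2 h at 37 °C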
PAFAH2 FP inh – PAFAH2 enzyme inhibitors, primary screen, biochemical, fluorescence polarization, human; Platelet-activating factor acetylhydrolase 2, cytoplasmic (Homo sapiens), Q99487; 340,000 compounds, 0.99% hits; AID 492956, 2010; recombinant PAFAH2, FP-rhodamine activity probe; inhibition, % at 3.39 µM;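 active = inhibition above the mean over all tested compounds plus 3 SD, cut at about 30% in these data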;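 also: inhibitors block probe labeling of enzyme so polarization drops; 0% = enzyme with DMSO and 100% = wells lacking PAFAH2 protein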
Apaf-1 inh conf – Apaf-1 inhibitors, single-dose retest, confirmation, biochemical, fluorescence, DEVD-Rh110, 20 µM; shares compounds with Apaf-1 inh; reconstituted apoptosome, caspase-3 DEVD-Rh110 fluorescence; inhibition, % at 20 µM; 1,800 compounds, 25% hits; AID 504614, 2011;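 active = mean inhibition of at least 40% at 20 µM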;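 also: plate controls were DMSO wells for no effect and DEVD-CHO caspase inhibitor control wells for full effect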
Rh110 interf inh – Rh110 fluorescence interference by putative Apaf-1 inhibitors, confirmation, artefact control for Apaf-1 inhibitor project, biochemical, 20 µM. quenched caspase reaction. activation (fluorescence interference), % at 20 µM. 1,800 tested, under 10 active. AID 504615, 2011. shares compounds with Apaf-1 inh;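 active = signal rise of 40% or more at 20 µM, treated as a fluorescence artifact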
Fluor interf inh – fluorescence interference of Apaf-1 inhibitor hits, dose response, artefact control for Apaf-1 inhibitor project. shares compounds with Apaf-1 inh. fluorescence interference counterscreen, Apaf-1 assay format. IC50, µM. 460 tested, under 10 active; call rule not given here
PAFAH2 confirm – PAFAH2 enzyme inhibitors, confirmation, biochemical, fluorescence polarization, human. 2,300 compounds, 65% hits. shares compounds with PAFAH2 FP inh. inhibition, % at 3.39 µM. recombinant PAFAH2, FP-rhodamine activity probe;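 active = mean inhibition over three repeats above a set limit taken from the earlier primary screen, cut at about 30% in these data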;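 also: inhibitor blocks binding of rhodamine activity probe so polarization falls; 0% = enzyme with DMSO and 100% = wells lacking PAFAH2 protein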
PAFAH1B3 conf FP – PAFAH1B3 enzyme inhibitors, confirmation, biochemical, fluorescence polarization, human; shares compounds with PAFAH1B3 FP inh; recombinant PAFAH1B3, FP-Rh activity-based probe; inhibition, % at 3.39 µM; 390 compounds, 30% hits; AID 493032, 2011;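 active = average inhibition over triplicate runs above the hit cutoff set in the earlier primary screen, cut at about 25% in these data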;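 also: 0% = enzyme with DMSO and 100% = wells lacking PAFAH1B3 protein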
TDP2 confirm – human TDP2 enzyme inhibitors, retest, confirmation, biochemical, epi absorbance, recombinant enzyme. shares compounds with TDP2 inh. absorbance read-out. inhibition, % at 12.8 µM. 1,100 compounds, 22% hits. AID 743263, 2014; in the data active = inhibition above about 25%;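 also: 0% = vehicle with enzyme and 100% = no enzyme buffer only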
Active calls of the source: *; / = no result shown; ! = a repeat was not active. Hits are enriched below; roughly 2.3% of the tested compounds scored in any of these assays.

SMILES	PAFAH1B3 FP inh	PAFAH1B2 FP inh	Apaf-1 inh	TDP2 inh	PAFAH2 FP inh	Apaf-1 inh conf	Rh110 interf inh	TDP2 confirm	others
COc1ccccc1NC(=O)COC(=O)c1cc(C)n(C2CC2)c1C	2	2	3	-9	4	/	/	/
Clc1ccc(C(c2ccc(Cl)cc2)n2cc[n+](CC(OCc3ccc(Cl)cc3Cl)c3ccc(Cl)cc3Cl)c2)cc1 (stereo not drawn)	2	2	89*	-2	3	79*	8	/	Fluor interf inh=>100
COc1cccc(-c2ccc3c(c2)C2c4cnnn4-c4ccccc4C(=O)N2CC3)c1 (stereo not drawn)	/	/	/	-5	/	/	/	/
Cc1cc(C(=O)OCC(=O)Nc2cccc(F)c2)c(C)n1C1CC1	9	1	14	3	65*	/	/	/	PAFAH2 confirm=51*
CC(C)CN(CC(C)C)c1ccc(C=C2C(=O)NC(=S)NC2=O)cc1[N+](=O)[O-]	0	34*	16	0	38*	/	/	/
CCCCC(=O)N/N=C/c1c(O)n(Cc2ccc(F)cc2)c(=O)[nH]c1=O	-2	13	-9	-4	-3	/	/	/
O=C1C(=O)c2ccccc2-c2ccccc21	71*	43*	99*	68*	58*	99*	5	90*	Fluor interf inh=>100
Cc1cc(C=C2C(=O)NC(=S)NC2=O)c(C)n1C1CCCC1	10	12	4	3	34*	/	/	/	PAFAH2 confirm=15
Fc1ccc2nc(-c3ccc(CN4CCC(n5nnc6ccccc65)CC4)cc3)c(-c3ccccc3)nc2c1	/	/	/	-6	/	/	/	/
COc1ccc2c(c1O)-c1c(OC)c(OC)cc3c1[C@H](C2)N(C)CC3	10	0	-1	-11	3	/	/	/
O=C(C1CC(c2ccc(F)cc2)=NO1)N1CCC2(CC1)OCCO2 (stereo not drawn)	1	3	-1	-2	-6	/	/	/
Cc1cc(/C=C2\C(=O)NC(=O)N(Cc3ccccc3)C2=O)c(C)n1-c1ccc(Cl)c(C(=O)O)c1	8	8	2	10	43*	/	/	/
Cc1cc(/C=C2\C(=O)NC(=O)N(c3ccc(F)cc3)C2=O)c(C)n1-c1ccc(C(=O)O)cc1	6	1	4	3	0	/	/	/
CC[C@@H](CO)NC(=O)[C@@H]1C=C2c3cccc4c3c(cn4C)C[C@H]2N(C)C1	16	6	69*!	31*!	5	17	0	22
Cc1cc(C(=O)OCC(=O)Nc2ccc(F)cc2)c(C)n1C1CC1	5	0	2	-6	43*	/	/	/	PAFAH2 confirm=25
COc1ccc(/C=C2\C(=O)NC(=S)N(C)C2=O)cc1C	4	3	-2	-2	35*	/	/	/	PAFAH2 confirm=0
CCOC(=O)c1c(NS(=O)(=O)c2ccccc2)n(CCCOC)c2nc3ccccc3nc12	27*	14	96*	91*	-2	76*	4	73*	Fluor interf inh=>100;PAFAH1B3 conf FP=10
COc1ccc(P2(=O)Nc3ccccc3N2)cc1	13	-4	49*	2	-1	21	8	/
